From ChEMBL document CHEMBL3044840, “Antifungal activities of metabolites produced by a termite-associated Streptomyces canus BYB02” (J Agric Food Chem, 2013)
≈ marks a conversion by molar mass, not a printed value.

Tests used:
Pyricularia grisea [1] = assay: Antifungal activity against Magnaporthe grisea assessed as inhibition of mycelial growth; assay type: functional, organism-based
Outline: (§1)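 Poisoned-food assay. Serial concentrations in aqueous 1% DMSO/4% Tween-80 were mixed into molten potato dextrose agar. Mycelium was inoculated at the plate centre and incubated in the dark at 28 °C until control growth reached the dish edge. Inhibition % = (1 − Da/Db) × 100 from colony diameters. IC50 by probit analysis; run in triplicate.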

Cytospora mali = assay: Antifungal activity against Valsa mali assessed as inhibition of mycelial growth; assay type: functional, organism-based
Outline: (§2)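 Mycelial growth on potato dextrose agar in 9 cm dishes containing serial concentrations of sample, dissolved in aqueous 1% DMSO/4% Tween-80. Mycelium inoculated at plate centre and incubated in the dark at 28 °C until control growth reached the dish edge. Inhibition (%) = (1 − Da/Db) × 100 from growth-zone diameters. IC50 by probit analysis. Cycloheximide as positive control. Run in triplicate.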

Fusarium graminearum = assay: Antifungal activity against Fusarium graminearum assessed as inhibition of mycelial growth; assay type: functional, organism-based; outline: as §1
Dothiorella gregaria = assay: Antifungal activity against Dothiorella gregaria assessed as inhibition of mycelial growth; assay type: functional, organism-based; outline: as §2
Pyricularia grisea [2] = assay: Antifungal activity against Magnaporthe grisea in fourth-leaf stage of rice plant assessed as curative efficacy at 100 ug/ml after 11 days relative to control; assay type: functional
Rhizoctonia solani = assay: Antifungal activity against Rhizoctonia solani assessed as inhibition of mycelial growth; assay type: functional, organism-based; outline: as §2
[3] = test system: Fusarium oxysporum f. sp. cucumerinum; assay: Antifungal activity against Fusarium oxysporum f. sp. cucumerinum assessed as inhibition of mycelial growth; assay type: functional, organism-based; outline: as §2
Pyricularia grisea [4] = assay: Antifungal activity against Magnaporthe grisea assessed as inhibition of spore germination after 12 hr by light microscopic analysis; assay type: functional, organism-based
Outline: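 M. oryzae spores were taken from 7-day oatmeal–tomato agar cultures. 50 μL of compound in 1% DMSO/4% Tween-80 was mixed with 50 μL spore suspension (2.5 × 10^5 spores). 40 μL drops went on slides, in triplicate. Slides were kept in a moist chamber at 28 °C for 12 h. About 100 spores per replicate were scored; IC50 by probit analysis.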

Pyricularia grisea [5] = assay: Antifungal activity against Magnaporthe grisea in fourth-leaf stage of rice plant assessed as preventive efficacy at 100 ug/ml after 11 days relative to control; assay type: functional

Row | Compound | IC50 (Pyricularia grisea [1]) [µg/mL] | IC50 (Cytospora mali) [µg/mL] | IC50 (Fusarium graminearum) [µg/mL] | IC50 (Dothiorella gregaria) [µg/mL] | Activity (Pyricularia grisea [2]) [%] | IC50 (Rhizoctonia solani) [µg/mL] | IC50 [3] [µg/mL] | IC50 (Pyricularia grisea [4]) [µg/mL] | Activity (Pyricularia grisea [5]) [%]
1 | Cc1cc(O)cc2cc3c(c(O)c12)C(=O)c1c(O)cc(O)cc1C3=O [TETRACENOMYCIN D] | > 25 | > 25 | – | – | – | – | – | – | –
2 | Cc1cc(O)c2c3c4c(cc(O)c13)C(C)(C)C(=O)c1c(O)cc(O)c(c1-4)C2=O [HELIOMYCIN] | 3.8 (≈ 10.1 µM) | 1.1 (≈ 2.92 µM) | > 100 | > 100 | <25 | > 100 | > 100 | 5.55 (≈ 14.7 µM) | 66.8
3 | C[C@@H]1C[C@@H]([C@H](O)CC2CC(=O)NC(=O)C2)C(=O)[C@@H](C)C1 [CYCLOHEXIMIDE] | 2.3 (≈ 8.17 µM) | 0.3 (≈ 1.07 µM) | 3.3 (≈ 11.7 µM) | 0.9 (≈ 3.2 µM) | – | 0.3 (≈ 1.07 µM) | 4.9 (≈ 17.4 µM) | – | –
4 | COC(=O)Nc1nc2ccccc2[nH]1 [CARBENDAZIM] | – | – | – | – | – | – | – | – | 58.7
